Results on 18 molecules are retold here after ChEMBL document CHEMBL3397031, “Synthesis and structure-activity relationships of pyridinyl-1H-1,2,3-triazolyldihydroisoxazoles as potent inhibitors of tubulin polymerization” (Eur J Med Chem, 2015).

The subject of test [1] is HeLa. Nature of the test: Cell cycle arrest at G2/M phase in human HeLa cells assessed as increase in cyclin B1 expression at 2 uM after 24 hrs by immunoblot analysis relative to control. It counts as functional, cell-based. (In western blotting, separated proteins are transferred to a membrane and probed.)
Test [2] concerns HeLa. Description: Cell cycle arrest at G2/M phase in human HeLa cells assessed as soluble form of tubulin at 2 uM after 24 hrs by immunoblot analysis relative to control. It counts as functional, cell-based. Summed up: (§1)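 HeLa cells seeded at 1×10^5 per well in complete growth medium and treated 24 h (test compounds 10 µM; nocodazole 2 µM as positive control; DMSO controls). Soluble tubulin was taken by 3 min permeabilization at 30 °C in PIPES-KOH pH 6.8/0.2% Triton X-100/glycerol buffer, and insoluble pellet fraction in Laemmli buffer. Equal volumes were run on SDS-10% PAGE and probed with mouse anti-α-tubulin, with HRP secondary and ECL detection.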

The target in another test is Tubulin (Bos taurus) (UniProt Q6B856+Q862L2+Q862F3). To be noted: at 10 µM.
Test [3] concerns HeLa. Nature of the test: Cytotoxicity against human HeLa cells after 48 hrs by MTT assay. It counts as functional, cell-based. Summed up:
(§2)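 A549, HeLa and MCF7 cells were grown in DMEM with 10% FBS, and DU145 in MEM with non-essential amino acids, pyruvate, insulin and 10% FBS. Cells were plated 24 h before dosing, then exposed continuously for 48 h at 1, 10, 25 and 100 µM in triplicate wells. MTT was added for 60 min, dissolved in DMSO and read at 560 nm. IC50 was taken from dose-response curves against control, as mean ± SD of three independent experiments.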
For orientation: Tetrazolium dyes change colour on reduction, which living cells bring about.

The test system of another test is MCF7. Nature of the test: Cytotoxicity against human MCF7 cells after 48 hrs by MTT assay. The class given is functional, cell-based. The note with it: MCF7, 48 h. Summed up:
as §2

The next test has as its system A549. Nature of the test: Cytotoxicity against human A549 cells after 48 hrs by MTT assay. The class given is functional, cell-based. To be noted: A549, 48 h. The method, boiled down: as §2
Another test has as its system DU-145. Nature of the test: Cytotoxicity against human DU145 cells after 48 hrs by MTT assay. The note with it: DU-145, 48 h. The class given is functional, cell-based. The method, boiled down: as §2
For test [4], the system named is HeLa. Description: Cell cycle arrest in human HeLa cells assessed as planar arrangement of chromosomes with distinct microtubule organization centres at 10 uM after 24 hrs by DAPI staining-based immunohistochemistry relative to control. The class given is functional. Summed up: (§3)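 HeLa cells were grown on coverslips and treated 24 h at 10 µM. They were fixed in 3.5% formaldehyde/PBS pH 7.4 for 10 min, permeabilized with 0.5% Triton X-100/0.05% Tween-20 and blocked in 2% BSA. Staining used anti-tubulin (1:200, 4 h, room temperature) then FITC anti-mouse (1:500, 1 h). Cells were mounted with DAPI and imaged by confocal microscopy.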

The test system of test [5] is HeLa. Description: Cell cycle arrest in human HeLa cells assessed as accumulation at G2/M phase at 10 uM after 24 hrs by FACS analysis (reference value: 26.75%). It counts as functional. In general terms: Flow cytometry measures light scatter and fluorescence of single cells or particles in a stream.
The subject of test [6] is HeLa. Nature of the test: Cell cycle arrest at G2/M phase in human HeLa cells assessed as increase in cyclin B1 expression at 10 uM after 24 hrs by immunoblot analysis relative to control. The class given is functional, cell-based.
The test system of test [7] is HeLa. Description: Cell cycle arrest at G2/M phase in human HeLa cells assessed as increase in soluble form of tubulin at 10 uM after 24 hrs by immunoblot analysis relative to control. The class given is functional, cell-based. Summed up:
as §1

The test system of test [8] is HeLa. Nature of the test: Cell cycle arrest at G2/M phase in human HeLa cells assessed as reduction in polymerized form of tubulin at 10 uM after 24 hrs by immunoblot analysis relative to control. It counts as functional, cell-based. Summed up: as §1
The next test deals with Tubulin (Bos taurus, UniProt Q6B856+Q862L2+Q862F3). Description: Inhibition of bovine brain tubulin polymerization measured for 1 hr by fluorescence assay.
For test [9], the system named is HeLa. Description: Cell cycle arrest in human HeLa cells assessed as disruption of microtubule organization at 10 uM after 24 hrs by DAPI staining-based immunohistochemistry relative to control. It counts as functional. Summed up: as §3

The source made the active and inactive calls. The calls are words filed in the database; no cut-off is given here.

As for `COC(=O)Nc1nc2cc(C(=O)c3cccs3)ccc2[nH]1`, the result in the test on HeLa [1] and in the test with HeLa [2] was Active.
For orientation: inhibition means the relative decrease from the control value, in per cent. Higher therefore signals a strong effect. In general, IC50 refers to the midpoint of a concentration-inhibition curve. Molecule `COc1cc(-c2cc(COCc3cn(Cc4cc(-c5ccccc5)cnc4N4CCOCC4)nn3)on2)cc(OC)c1OC` gave an inhibition against Tubulin (Bos taurus) of 27%. Besides, the IC50 in the test on HeLa [3] is 39.4 µM; with MCF7 it was 63.4 µM; in the test with A549, 39.2 µM; in the test with DU-145, 54 µM.
`COc1cc(C2=NOC(COCc3cn(Cc4cc(-c5ccc(C)cc5)cnc4Cl)nn3)C2)cc(OC)c1OC` (stereo unspecified) gave an inhibition at Tubulin (Bos taurus) of 69%. The outcome with HeLa [4], in the test on HeLa [6], in the test with HeLa [7], with HeLa [8] and in the test on HeLa [9] was Active. Besides, the IC50 in the test on HeLa [3] is 9.7 µM; with MCF7 it was 12.9 µM; in the test on A549, 11.5 µM; on Tubulin it was 8.1 µM; with DU-145, 13.1 µM. Further, the Activity in the test on HeLa [5] worked out at 78.85%.
The molecule `COc1cc(C2=NOC(COCc3cn(Cc4cc(C)cnc4N4CCOCC4)nn3)C2)cc(OC)c1OC` (stereo unspecified) yielded an inhibition against Tubulin (Bos taurus) of 27%. Besides, the IC50 worked out at 37.3 µM in the test on HeLa [3], 146 µM in the test on MCF7, 45.4 µM with A549 and 138 µM in the test on DU-145.
The like results for `COc1cc(COCc2cn(Cc3cc(-c4ccc(C)cc4)cnc3N3CCSCC3)nn2)cc(OC)c1OC` were, in that order, 21%, 352 µM, 67.8 µM, 33.9 µM and 41.9 µM.
With `COc1cc(COCc2cn(Cc3cc(C)cnc3Cl)nn2)cc(OC)c1OC`, the inhibition on Tubulin (Bos taurus) came out at 24%. Moreover, the IC50 with HeLa [3] came out at 264 µM; in the test on MCF7 it was 67.4 µM; in the test with A549, 41.9 µM; with DU-145, 34.8 µM.
Take `COc1cc(C2=NOC(COCc3cn(Cc4cc(-c5ccc(F)cc5)cnc4Cl)nn3)C2)cc(OC)c1OC` (stereo unspecified): the inhibition against Tubulin (Bos taurus) is 51%. In addition, the IC50 is 27.2 µM in the test with HeLa [3], 45.7 µM in the test with MCF7, 25.2 µM in the test with A549 and 32.8 µM with DU-145.
The like results for `COc1cc(-c2cc(COCc3cn(Cc4cc(C)cnc4N4CCOCC4)nn3)on2)cc(OC)c1OC` were, in that order, 19%, 128 µM, 195 µM, 39.5 µM and 54.7 µM.
In the case of `COc1cc(C2=NOC(COCc3cn(Cc4cc(C)cnc4Cl)nn3)C2)cc(OC)c1OC` (stereo unspecified), at Tubulin (Bos taurus), the inhibition was found to be 53%. In addition, the IC50 in the test on HeLa [3] was 50.5 µM; in the test with MCF7 it was 85.5 µM; in the test on A549 it was 37.7 µM; in the test on DU-145, 58.9 µM.
At Tubulin (Bos taurus), `COc1cc(-c2cc(COCc3cn(Cc4cc(C)cnc4Cl)nn3)on2)cc(OC)c1OC` yielded an inhibition of 22%. The IC50 in the test on HeLa [3] is 57.7 µM; in the test on MCF7 it was 194 µM; in the test on A549, 256 µM; in the test on DU-145, 39.8 µM.
In turn, `COc1cc(-c2cc(COCc3cn(Cc4cc(-c5ccc(C)cc5)cnc4Cl)nn3)on2)cc(OC)c1OC` yielded an inhibition against Tubulin (Bos taurus) of 59%. In addition, the IC50 with HeLa [3] came out at 35.3 µM; in the test on MCF7, 58.4 µM; in the test with A549 it was 30.6 µM; in the test with DU-145 it was 37.3 µM.
Taken in the same sequence, the figures for `COc1cc(-c2cc(COCc3cn(Cc4cc(-c5ccccc5)cnc4N4CCSCC4)nn3)on2)cc(OC)c1OC` were 11%, 175 µM, 213 µM, 52.6 µM and 210 µM.
The molecule `COc1cc(C2=NOC(COCc3cn(Cc4cc(-c5ccc(C)cc5)cnc4N4CCOCC4)nn3)C2)cc(OC)c1OC` (stereo unspecified) registered an inhibition on Tubulin (Bos taurus) of 27%. In addition, the IC50 in the test with HeLa [3] came out at 38.7 µM; in the test on MCF7 it was 59.6 µM; in the test on A549, 39.6 µM; with DU-145 it was 49.7 µM.
As to `COc1cc(COCc2cn(Cc3cc(C)cnc3N3CCSCC3)nn2)cc(OC)c1OC`, on Tubulin (Bos taurus), the inhibition came to 27%. Also, the IC50 with HeLa [3] is 61.8 µM; in the test with MCF7, 82.1 µM; in the test with A549, 71.5 µM; with DU-145, 48.6 µM.
`COc1cc(COCc2cn(Cc3cc(-c4ccc(C)cc4)cnc3Cl)nn2)cc(OC)c1OC` gave an inhibition against Tubulin (Bos taurus) of 35%. For the same molecule, the IC50 came to 28.6 µM in the test on HeLa [3], 146 µM in the test with MCF7, 150 µM in the test with A549 and 37 µM in the test on DU-145.
Consider `COc1cc(C2=NOC(COCc3cn(Cc4cc(-c5ccccc5)cnc4Cl)nn3)C2)cc(OC)c1OC` (stereo unspecified), for which the inhibition against Tubulin (Bos taurus) was 72%. For the same molecule, the outcome in the test on HeLa [4], in the test on HeLa [6], in the test with HeLa [7], in the test with HeLa [8] and with HeLa [9] was Active. Also, the IC50 with HeLa [3] was 7.3 µM; with MCF7 it was 14.6 µM; in the test with A549, 8.6 µM; against Tubulin, 6.8 µM; in the test with DU-145 it was 11.4 µM. For the same molecule, the Activity with HeLa [5] is 87.79%.
As to `COc1cc(-c2cc(COCc3cn(Cc4cc(-c5ccc(C)cc5)cnc4N4CCOCC4)nn3)on2)cc(OC)c1OC`, on Tubulin (Bos taurus), the inhibition stood at 64%. For the same molecule, the 50% inhibitory concentration (IC50) in the test on HeLa [3] worked out at 36.1 µM; in the test with MCF7, 73.4 µM; with A549 it was 45.3 µM; with DU-145 it was 52.1 µM.
Taken in the same sequence, the figures for `COc1cc(COCc2cn(Cc3cc(C)cnc3N3CCOCC3)nn2)cc(OC)c1OC` were 45%, 35.6 µM, 48.5 µM, 64.9 µM and 66.7 µM.
